Measurements reported in ChEMBL document CHEMBL2440058, “Synthesis and structure-activity relationship studies of novel dihydropyridones as androgen receptor modulators” (J Med Chem, 2013).
Active and inactive are the calls of the source.

Legend:
[1] = target: T1, Androgen receptor (Homo sapiens) (UniProt P10275); experiment: Inhibition of androgen receptor in human LNCAP cells assessed as decrease in PSA mRNA expression at 5 uM by RT-PCR analysis relative to control; assay type: cell-based
T1 sequence (whole entry): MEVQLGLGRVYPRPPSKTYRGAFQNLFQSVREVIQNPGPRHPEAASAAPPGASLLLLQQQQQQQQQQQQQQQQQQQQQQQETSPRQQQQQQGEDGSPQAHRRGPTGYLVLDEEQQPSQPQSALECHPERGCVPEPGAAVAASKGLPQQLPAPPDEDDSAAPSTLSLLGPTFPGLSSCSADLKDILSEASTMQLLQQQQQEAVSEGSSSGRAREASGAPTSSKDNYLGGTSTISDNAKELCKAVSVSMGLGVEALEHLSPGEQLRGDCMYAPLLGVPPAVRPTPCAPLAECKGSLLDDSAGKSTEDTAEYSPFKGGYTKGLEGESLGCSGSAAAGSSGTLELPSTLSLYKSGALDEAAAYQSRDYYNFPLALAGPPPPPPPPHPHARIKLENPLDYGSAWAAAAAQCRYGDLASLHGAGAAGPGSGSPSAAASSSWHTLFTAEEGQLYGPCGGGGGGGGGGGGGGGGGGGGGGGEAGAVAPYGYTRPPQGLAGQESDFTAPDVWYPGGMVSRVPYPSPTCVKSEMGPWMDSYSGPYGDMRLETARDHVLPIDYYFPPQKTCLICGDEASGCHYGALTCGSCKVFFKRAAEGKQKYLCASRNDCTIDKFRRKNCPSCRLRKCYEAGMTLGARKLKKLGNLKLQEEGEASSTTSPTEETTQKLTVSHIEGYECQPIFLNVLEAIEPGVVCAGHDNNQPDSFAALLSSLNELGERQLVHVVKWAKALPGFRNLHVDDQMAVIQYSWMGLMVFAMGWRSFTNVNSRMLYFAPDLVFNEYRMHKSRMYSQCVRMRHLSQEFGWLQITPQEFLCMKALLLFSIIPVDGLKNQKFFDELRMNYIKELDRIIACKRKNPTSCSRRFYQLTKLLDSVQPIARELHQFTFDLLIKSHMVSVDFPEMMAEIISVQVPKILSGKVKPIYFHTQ
Outline: (§1)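 LNCaP cells grown in RPMI 1640 with 10% FBS at 37°C. Transcript levels measured by real-time RT-PCR with rRNA as the reference gene. Relative RNA calculated from threshold cycles by the comparative Ct method.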

[2] = target: T1, Androgen receptor (Homo sapiens); experiment: Inhibition of androgen receptor in human LNCAP cells assessed as decrease in TMPRSS2 mRNA expression at 5 uM by RT-PCR analysis relative to control; assay type: cell-based; outline: as §1
Androgen receptor = target: T2, Androgen receptor (Homo sapiens, UniProt P10275); experiment: Displacement of Fluormone AL Green from androgen receptor ligand binding domain (unknown origin) after 4 hrs by fluorescence polarization assay
T2 sequence (P10275 whole entry): T1 sequence (whole entry)

LNCaP = experiment: Cytotoxicity against human LNCAP cells at 5.56 to 50 uM after 48 hrs by 7-AAD dye-based flow cytometric analysis; assay type: cell-based
Outline: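 LNCaP cells (RPMI 1640, 10% FBS, 37°C) exposed to compound for 48 h in 10% FBS medium; 1% DMSO as vehicle control. Viable cell count measured by flow cytometry using 7-AAD viability stain.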

[3] = target: T1, Androgen receptor (Homo sapiens); details: LNCaP, at 0.5 to 3 µM

Row | SMILES | inhibition [1] | inhibition [2] | IC50 (Androgen receptor) | inhibition [3] | Activity (LNCaP)
1 | CC(C)(C)[Si](C)(C)O[C@H]1C(=O)C=CN(C(=O)c2ccc(C(F)(F)F)nc2)[C@@H]1c1ccc2c(c1)OCO2 (racemic) | 90% | 90% | – | – | –
2 | O=C1C=CN(C(=O)/C=C/c2ccccc2)[C@H](c2ccccc2)[C@H]1O (racemic) | Active | Active | – | – | –
3 | O=C1C=CN(C(=O)Oc2ccccc2)[C@H](c2ccccc2)[C@H]1O (racemic) | 90% | 90% | – | – | –
4 | CC(C)(C)[Si](C)(C)O[C@H]1C(=O)C=CN(C(=O)Oc2ccccc2)[C@@H]1c1ccc2c(c1)OCO2 (racemic) | 90% | 90% | – | – | –
5 | CC(C)(C)[Si](C)(C)O[C@H]1C(=O)C=CN[C@@H]1c1ccc2c(c1)OCO2 (racemic) | 90% | 90% | – | – | –
6 | COc1ccc(C(=O)O[C@H]2C(=O)C=CN(C(=O)/C=C/c3ccccc3)[C@@H]2c2ccccc2)cc1 (racemic) | Active | Active | – | – | –
7 | Cc1csc([C@@H]2[C@@H](O)C(=O)C=CN2C(=O)Oc2ccccc2)c1 (racemic) | 90% | 90% | – | – | –
8 | O=C1C=CN[C@H](c2ccccc2)[C@H]1O (racemic) | 90% | 90% | – | – | –
9 | O=C1C=CN(C(=O)Oc2ccccc2)[C@H](c2cccc(-c3ccccc3)c2)[C@H]1O (racemic) | 90% | 90% | – | – | –
10 | O=C(O[C@H]1C(=O)C=CN(C(=O)/C=C/c2ccccc2)[C@@H]1c1ccccc1)C1CC1 (racemic) | Active | Active | – | – | –
11 | Cc1csc([C@@H]2[C@@H](OC(=O)N(C)c3ccccc3)C(=O)C=CN2C(=O)C2CC2)c1 (racemic) | 90% | 90% | – | – | –
12 | Cc1csc([C@H]2NC=CC(=O)[C@@H]2OC(=O)N(C)c2ccccc2)c1 (racemic) | 90% | 90% | – | – | –
13 | O=C1C=CN(C(=O)Oc2ccccc2)[C@H](c2ccc(-c3ccccc3)cc2)C1 (racemic) | 90% | 90% | – | – | –
14 | O=C(Cc1ccccc1)O[C@H]1C(=O)C=CN(C(=O)/C=C/c2ccccc2)[C@@H]1c1ccccc1 (racemic) | Active | Active | – | – | –
15 | N#Cc1cccc(C(=O)O[C@H]2C(=O)C=CN(C(=O)/C=C/c3ccccc3)[C@@H]2c2ccccc2)c1 (racemic) | Active | Active | – | – | –
16 | CC(C)(C)[Si](C)(C)O[C@H]1C(=O)C=CN(C(=O)Cc2ccccc2)[C@@H]1c1ccc2c(c1)OCO2 (racemic) | 90% | 90% | – | – | –
17 | O=C(/C=C/c1cccc(C(F)(F)F)c1)O[C@H]1C(=O)C=CN(C(=O)/C=C/c2ccccc2)[C@@H]1c1ccccc1 (racemic) | Active | Active | – | – | –
18 | CC(C)(C)[Si](C)(C)O[C@H]1C(=O)C=CN(C(=O)C2CC2)[C@@H]1c1ccc2c(c1)OCO2 (racemic) | 90% | 90% | – | – | –
19 | O=C1C=CN(C(=O)c2ccccc2)[C@H](c2ccccc2)[C@H]1O (racemic) | 90% | 90% | – | – | –
20 | N#Cc1ccc(C(=O)O[C@H]2C(=O)C=CN(C(=O)/C=C/c3ccccc3)[C@@H]2c2ccccc2)cc1 (racemic) | Active | Active | – | – | –
21 | O=C1C=CN(C(=O)Oc2ccccc2)[C@H](c2ccc3c(c2)OCO3)[C@H]1O (racemic) | 90% | 90% | – | – | –
22 | CC(C)(C)[Si](C)(C)O[C@H]1C(=O)C=CN(C(=O)Oc2ccccc2)[C@@H]1c1ccccc1 (racemic) | 90% | 90% | – | – | –
23 | Cc1csc([C@@H]2[C@@H](OC(=O)N(C)c3ccccc3)C(=O)C=CN2C(=O)c2ccc(C(F)(F)F)nc2)c1 (racemic) | 90% | 90% | – | – | –
24 | O=C(O[C@H]1C(=O)C=CN(C(=O)/C=C/c2ccccc2)[C@@H]1c1ccccc1)c1ccc(Cl)cc1 (racemic) | Active | Active | – | – | –
25 | O=C1C=CN(C(=O)Oc2ccccc2)[C@H](c2ccccc2)C1 (racemic) | 90% | 90% | – | – | –

Now from value to molecule, other results behind:

Row | inhibition [1] | inhibition [2] | IC50 (Androgen receptor) | inhibition [3] | SMILES | Activity (LNCaP)
26 | Active | Active | – | – | CC(C)=C[C@@H]1[C@@H](OC(=O)c2ccc(F)cc2C(F)(F)F)C(=O)C=CN1C(=O)Oc1ccccc1 (racemic) | –
27 | Active | Active | – | – | Cc1csc([C@@H]2[C@@H](OC(=O)c3ccc(F)cc3C(F)(F)F)C(=O)C=CN2C(=O)Oc2ccccc2)c1 (racemic) | –
28 | Active | Active | – | – | O=C(O[C@H]1C(=O)C=CN(C(=O)/C=C/c2ccccc2)[C@@H]1c1ccccc1)c1ccccc1C(F)(F)F (racemic) | –
29 | Active | Active | – | – | O=C(O[C@H]1C(=O)C=CN(C(=O)Oc2ccccc2)[C@@H]1c1cc(F)cc(F)c1)c1ccc(F)cc1C(F)(F)F (racemic) | –
30 | Active | Active | – | – | O=C(O[C@H]1C(=O)C=CN(C(=O)Oc2ccccc2)[C@@H]1c1ccccc1)c1ccc(F)cc1C(F)(F)F (racemic) | –
31 | Active | Active | – | – | O=C(O[C@H]1C(=O)C=CN(C(=O)Oc2ccccc2)[C@@H]1c1cccc(-c2ccccc2)c1)c1ccc(F)cc1C(F)(F)F (racemic) | –
32 | 90% | 90% | – | – | Cc1csc([C@@H]2[C@@H](OC(=O)N(C)c3ccccc3)C(=O)C=CN2C(=O)Oc2ccccc2)c1 (racemic) | –
33 | Active | Active | – | – | O=C(O[C@H]1C(=O)C=CN(C(=O)Oc2ccccc2)[C@@H]1c1ccc2c(c1)OCO2)c1ccc(F)cc1C(F)(F)F (racemic) | –
34 | Active | Active | 30.1 µM | inactive | O=C(O[C@H]1C(=O)C=CN(C(=O)/C=C/c2ccccc2)[C@@H]1c1ccccc1)c1ccc(F)cc1C(F)(F)F (racemic) | Non-toxic
35 | Active | Active | – | – | CC(C)[C@@H]1[C@@H](OC(=O)c2ccc(F)cc2C(F)(F)F)C(=O)C=CN1C(=O)Oc1ccccc1 (racemic) | –
36 | 90% | 90% | – | – | O=C(O[C@H]1C(=O)C=CN(C(=O)c2ccccc2)[C@@H]1c1ccccc1)c1ccc(F)cc1C(F)(F)F (racemic) | –
37 | Active | Active | – | – | C[C@@H]1[C@@H](OC(=O)c2ccc(F)cc2C(F)(F)F)C(=O)C=CN1C(=O)Oc1ccccc1 (racemic) | –
